# Activity calls are given as the source filed them. The rule behind the calls is not given here.
# Experiments:
# Canis familiaris [1] = assay: Intravenous effective dose for gastric antisecretory activity against histamine-stimulated gastric acid secretion in adult mongrel dogs; Inactive-less than 20% inhibition at 5 mg/Kg (experimental); type: functional, organism-based; conditions: Canis lupus familiaris; Stomach
# In short: (§1)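 Adult mongrel dogs with surgically prepared Heidenhain pouches received histamine to stimulate acid secretion. Compounds were given intravenously at 0.1-5 mg/kg. Reduction in acid output was measured against the non-drug control value in the same animal. ED50 for 50% inhibition was derived by linear regression, with 95% confidence limits.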
# [2] = Dissociation constant (pKa); type: physicochemical
# [3] = target: T1, Potassium-transporting ATPase (Sus scrofa, UniProt P18434+P19156); assay: (§2) Inhibition of purified H+/K+ ATPase at pH 7.4 as released inorganic phosphate from ATP using hog stomach gastric membrane vesicles; type: tissue-based
# T1 sequence (P18434 whole entry): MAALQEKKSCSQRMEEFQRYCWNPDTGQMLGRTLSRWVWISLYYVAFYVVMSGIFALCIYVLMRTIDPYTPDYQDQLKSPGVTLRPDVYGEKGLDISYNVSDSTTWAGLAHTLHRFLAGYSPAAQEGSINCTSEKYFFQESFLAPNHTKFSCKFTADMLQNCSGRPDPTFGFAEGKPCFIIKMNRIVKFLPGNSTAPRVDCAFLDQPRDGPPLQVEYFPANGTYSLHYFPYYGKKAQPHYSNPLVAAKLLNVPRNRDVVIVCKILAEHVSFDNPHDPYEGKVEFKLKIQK
# T1 sequence (P19156 whole entry): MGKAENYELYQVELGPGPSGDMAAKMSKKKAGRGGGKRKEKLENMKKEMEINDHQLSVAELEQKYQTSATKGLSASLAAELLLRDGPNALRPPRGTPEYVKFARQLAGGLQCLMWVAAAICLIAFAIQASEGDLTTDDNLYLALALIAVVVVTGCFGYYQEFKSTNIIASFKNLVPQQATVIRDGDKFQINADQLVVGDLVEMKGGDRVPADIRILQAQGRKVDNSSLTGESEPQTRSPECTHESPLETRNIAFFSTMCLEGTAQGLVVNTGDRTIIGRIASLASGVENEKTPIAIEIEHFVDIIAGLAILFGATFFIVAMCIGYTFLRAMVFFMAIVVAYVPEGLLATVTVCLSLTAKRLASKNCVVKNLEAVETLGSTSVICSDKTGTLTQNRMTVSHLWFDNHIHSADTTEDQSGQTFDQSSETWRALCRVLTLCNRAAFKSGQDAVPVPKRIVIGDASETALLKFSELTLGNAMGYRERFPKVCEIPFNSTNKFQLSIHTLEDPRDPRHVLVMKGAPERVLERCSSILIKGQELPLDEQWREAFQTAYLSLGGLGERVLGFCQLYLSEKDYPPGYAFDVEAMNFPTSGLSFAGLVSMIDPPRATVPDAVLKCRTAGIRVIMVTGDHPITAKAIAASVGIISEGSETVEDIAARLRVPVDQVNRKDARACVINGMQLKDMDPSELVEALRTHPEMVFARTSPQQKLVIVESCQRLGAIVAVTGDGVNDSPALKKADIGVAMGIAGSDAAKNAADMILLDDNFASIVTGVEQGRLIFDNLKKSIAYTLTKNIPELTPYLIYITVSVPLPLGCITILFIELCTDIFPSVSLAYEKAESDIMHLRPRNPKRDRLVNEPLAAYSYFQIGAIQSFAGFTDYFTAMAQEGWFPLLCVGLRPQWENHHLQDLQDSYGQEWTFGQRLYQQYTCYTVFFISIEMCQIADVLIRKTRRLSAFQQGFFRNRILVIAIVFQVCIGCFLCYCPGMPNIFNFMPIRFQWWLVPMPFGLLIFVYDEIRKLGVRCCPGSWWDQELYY
# In short: (§3)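 Gastric membrane vesicles from hog stomach were prepared by differential and zonal density gradient centrifugation. Activity was read as inorganic phosphate released from ATP at pH 7.4. Protein was measured by the Bradford method against a gammaglobulin standard.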
# [4] = target: Potassium-transporting ATPase (Oryctolagus cuniculus); assay: Inhibition of H+/K+ ATPase as reduced acid formation in rabbit gastric glands
# [5] = test system: Potassium-transporting ATPase (Oryctolagus cuniculus); assay: Inhibition of H+/K+ ATPase was evaluated by its ability to inhibit acid formation in rabbit gastric glands; Inactive
# [6] = target: T1, Potassium-transporting ATPase; assay: Ability to inhibit purified H+/K+ ATPase at pH 7.4 measured as release of inorganic phosphate from ATP using gastric membrane vesicles prepared from hog stomach; Inactive; type: tissue-based
# In short: as §3, with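 “7.4. IC50 was taken as the concentration giving 50% inhibition of K+-stimulated activity, calculated by linear regression and reported ± standard error of the mean.” for “7.4.”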
# Canis familiaris [7] = assay: Intravenous effective dose for gastric antisecretory activity against histamine-stimulated gastric acid secretion in adult mongrel dogs; Inactive; type: functional, organism-based; conditions: Canis lupus familiaris; Stomach; in short: as §1
# Canis familiaris [8] = organism: Canis familiaris; assay: Peroral effective dose for gastric antisecretory activity against histamine-stimulated gastric acid secretion in adult mongrel dogs; Inactive; type: functional, organism-based; conditions: Canis lupus familiaris; Stomach
# [9] = target: Potassium-transporting ATPase (Sus scrofa, UniProt P19156); assay: as §2; type: tissue-based; in short: as §3
# Chain of Potassium-transporting ATPase (Sus scrofa, UniProt P19156) (P18434 whole entry): as the sequence (P18434 whole entry) above
# Chain of Potassium-transporting ATPase (Sus scrofa, UniProt P19156) (P19156 whole entry): as the sequence (P19156 whole entry) above
# Canis familiaris [10] = assay: Intravenous effective dose for gastric antisecretory activity against histamine-stimulated gastric acid secretion in adult mongrel dogs; type: functional; conditions: Canis lupus familiaris, Stomach; in short: as §1
SMILES,pKa [2],IC50 ([4]; read-out: IC50),ED50 (Canis familiaris [8]),IC50 [9],ED50 (Canis familiaris [10]),other results
Cc1nc2c(CCc3ccccc3)nccn2c1N,5.1,,,,,ED50 (Canis familiaris [1]): inactive
Cc1nc2c(OCc3ccccc3)nccn2c1N,,8080 nM,,,,IC50 [3]: 178 uM l-1
OCc1c(C(F)(F)F)nc2c(OCc3ccccc3)cccn12,2,,inactive,,,IC50 [5]: Not Active; IC50 [6]: Not Active; ED50 (Canis familiaris [7]): inactive
Cc1nc2c(/C=C\c3ccccc3)cccn2c1C,,17500 nM,inactive,28400 nM,,ED50 (Canis familiaris [7]): inactive
Cc1nc2c(OCc3ccccc3)cccn2c1CO,6.1,530 nM,inactive,2200 nM,0.3 mg/kg,
Cc1nc2c(OCc3ccccc3)nccn2c1C,4.8,,,,2 mg/kg,
Cc1nc2c(CCc3ccccc3)cccn2c1C,7.5,,,,0.2 mg/kg,
Cc1nc2c3c(ccn2c1CC#N)CCC(c1ccccc1)O3 (stereo unspecified),,64 nM,,92 nM,0.06 mg/kg,
Cc1nc2c(/C=C/Cc3ccccc3)cccn2c1N,,14100 nM,inactive,8600 nM,,ED50 (Canis familiaris [7]): inactive
Cc1nc2c(C/C=C/c3ccccc3)cccn2c1CC#N,,,inactive,,,IC50 [3]: 206 uM l-1; IC50 [4]: 442 uM l-1; ED50 (Canis familiaris [7]): inactive
Cc1nc2c(CCc3ccccc3)cccn2c1N,,1460 nM,,2100 nM,,
Cc1c(CC#N)nc2c(OCc3ccccc3)cccn12,5.5,,,,0.8 mg/kg,
Cc1nc2c(/C=C/c3ccccc3)cccn2c1C,,990 nM,,1680 nM,,
N#CCc1c(C(F)(F)F)nc2c(OCc3ccccc3)cccn12,2,,inactive,,,IC50 [5]: Not Active; IC50 [6]: Not Active; ED50 (Canis familiaris [7]): inactive
Cc1c(C(F)(F)F)nc2c(OCc3ccccc3)cccn12,2,,,,,ED50 (Canis familiaris [1]): inactive
Cc1nc2c(/C=C/Cc3ccccc3)cccn2c1CC#N,,3800 nM,,14000 nM,,
Cc1nc2c(CCc3ccccc3)cccn2c1CC#N,,130 nM,,2000 nM,,
Cc1nc2c(OCc3ccccc3)cccn2c1N,,310 nM,,890 nM,,
Cc1nc2c(OCc3ccccc3)cccn2c1C,7,,,,0.1 mg/kg,
Cc1ccn2c(CC#N)c(C)nc2c1OCc1ccccc1,,400 nM,,13700 nM,,

# — ChEMBL document CHEMBL1130412, “Antiulcer agents. 6. Analysis of the in vitro biochemical and in vivo gastric antisecretory activity of substituted imidazo[1,2-a]pyridines and related analogues using comparative molecular field analysis and hypothetical active site lattice methodologies” (J Med Chem, 1997)
